Measured values: ChEMBL document CHEMBL1136016, “Synthesis, biological activity, and molecular modeling investigation of new pyrazolo[4,3-e]-1,2,4-triazolo[1,5-c]pyrimidine derivatives as human A(3) adenosine receptor antagonists” (J Med Chem, 2002)
Each block holds one molecule with its values, some of them ahead of it.

Legend:
Adenosine receptor A3 [1] = target: T1, Adenosine receptor A3 (Homo sapiens, UniProt P0DMS8); test: Displacement of [3H]MRE3008-F20 from human Adenosine A3 receptor expressed in HEK cells; range 0.29-0.47; assay type: cell-based, HEK293
T1 sequence (P0DMS8 whole entry): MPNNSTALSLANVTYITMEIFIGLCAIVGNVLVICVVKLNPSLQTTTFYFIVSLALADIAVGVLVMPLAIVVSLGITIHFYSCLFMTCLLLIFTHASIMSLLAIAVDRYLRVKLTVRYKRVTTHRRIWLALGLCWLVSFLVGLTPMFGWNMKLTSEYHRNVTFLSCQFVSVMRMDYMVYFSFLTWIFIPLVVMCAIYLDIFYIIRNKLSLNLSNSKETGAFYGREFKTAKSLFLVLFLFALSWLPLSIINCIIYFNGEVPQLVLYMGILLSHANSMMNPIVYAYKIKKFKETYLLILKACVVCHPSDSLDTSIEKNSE

Adenosine receptor A1 [2] = target: T2, Adenosine receptor A1 (Homo sapiens, UniProt P30542); test: Displacement of [3H]DPCPX from human Adenosine A1 receptor expressed in CHO cells; range 389-640; assay type: cell-based
T2 sequence (P30542 whole entry): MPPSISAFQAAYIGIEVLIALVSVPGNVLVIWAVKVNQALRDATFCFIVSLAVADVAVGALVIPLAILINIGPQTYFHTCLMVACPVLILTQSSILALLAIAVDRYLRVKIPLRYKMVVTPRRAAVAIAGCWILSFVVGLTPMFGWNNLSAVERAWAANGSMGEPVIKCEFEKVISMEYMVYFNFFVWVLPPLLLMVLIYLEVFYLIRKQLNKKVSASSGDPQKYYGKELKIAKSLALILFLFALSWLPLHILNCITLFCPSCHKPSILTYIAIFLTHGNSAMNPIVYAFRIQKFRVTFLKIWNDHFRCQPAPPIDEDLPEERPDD
In short: (§1)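 Human recombinant A1 receptor in CHO cell membranes, resuspended in 50 mM Tris HCl pH 7.4. Displacement run 120 min at 25 °C with 1 nM [3H]DPCPX, 50 µg protein per assay, and at least six to eight test concentrations. Nonspecific binding defined with CHA. Bound and free separated on glass-fiber filters; filter radioactivity counted. n = 3-6.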

Adenosine receptor A2a [3] = target: T3, Adenosine receptor A2a (Homo sapiens, UniProt P29274); test: Displacement of [3H]SCH-58261 from human Adenosine A2A receptor expressed in HEK293 cells; range 30-54; assay type: cell-based
[4] = target: Adenosine receptors; A1 & A3 (Homo sapiens) (UniProt P30542+P0DMS8); test: Selectivity ratio (hA1/hA3); assay type: protein assay
[5] = target: Adenosine receptors; A2b & A3 (Homo sapiens) (UniProt P29275+P0DMS8); test: Selectivity ratio (h2B/hA3); assay type: protein assay
Adenosine receptor A2b [6] = target: T4, Adenosine receptor A2b (Homo sapiens, UniProt P29275); test: Displacement of [3H]DPCPX from human Adenosine A2B receptor expressed in HEK293 cells; range 261-336; assay type: cell-based
T4 sequence (P29275 whole entry): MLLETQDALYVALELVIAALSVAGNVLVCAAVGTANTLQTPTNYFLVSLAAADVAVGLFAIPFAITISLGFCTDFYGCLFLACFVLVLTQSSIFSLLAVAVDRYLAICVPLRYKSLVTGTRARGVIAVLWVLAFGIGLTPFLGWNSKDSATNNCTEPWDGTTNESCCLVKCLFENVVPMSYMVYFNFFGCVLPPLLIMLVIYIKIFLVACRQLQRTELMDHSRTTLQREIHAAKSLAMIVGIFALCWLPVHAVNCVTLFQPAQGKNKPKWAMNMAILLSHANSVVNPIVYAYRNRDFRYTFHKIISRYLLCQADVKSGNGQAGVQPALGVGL
In short: (§2)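 Membranes from HEK-293 cells with human recombinant A2B receptor. Incubation 60 min at 25 °C in 50 mM Tris HCl, 10 mM MgCl2, 1 mM EDTA, 0.1 mM benzamidine, pH 7.4, with 2 IU/mL adenosine deaminase and 40 nM [3H]DPCPX. At least six to eight test concentrations. Nonspecific binding defined with NECA. n = 3-6.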

Adenosine receptor A2b [7] = target: T4, Adenosine receptor A2b; test: Displacement of [3H]DPCPX from human Adenosine A2B receptor expressed in HEK293 cells; range 57-105; assay type: cell-based; in short: as §2
Adenosine receptor A2a [8] = target: T3, Adenosine receptor A2a; test: Displacement of [3H]SCH-58261 from human Adenosine A2A receptor expressed in HEK293 cells; range 332-426; assay type: cell-based
Adenosine receptor A1 [9] = target: T2, Adenosine receptor A1; test: Displacement of [3H]DPCPX from human Adenosine A1 receptor expressed in CHO cells; range 314-536; assay type: cell-based
Adenosine receptor A3 [10] = target: T1, Adenosine receptor A3; test: biochemical
Adenosine receptor A3 [11] = target: T1, Adenosine receptor A3; test: Displacement of specific [3H]MRE3008-F20 binding at human Adenosine A3 receptor expressed in HEK cells; value ranges from 39-55; assay type: cell-based, HEK293
Adenosine receptor A1 [12] = target: T2, Adenosine receptor A1; test: Displacement of [3H]DPCPX from human Adenosine A1 receptor expressed in CHO cells; assay type: cell-based; in short: as §1
Adenosine receptor A2a [13] = target: T3, Adenosine receptor A2a; test: Displacement of [3H]SCH-58261 from human Adenosine A2A receptor expressed in HEK293 cells; range 300-414; assay type: cell-based
Adenosine receptor A2b [14] = target: T4, Adenosine receptor A2b; test: Displacement of [3H]DPCPX binding at human Adenosine A2B receptor expressed in HEK293 cells; assay type: cell-based; in short: as §2
Adenosine receptor A1 [15] = target: T2, Adenosine receptor A1; test: Displacement of [3H]DPCPX from human Adenosine A1 receptor expressed in CHO cells; range 351-526; assay type: cell-based
In short: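 Competition binding on membranes of CHO cells stably expressing human A1 receptor, resuspended in 50 mM Tris HCl pH 7.4. Incubation 120 min at 25 °C with 1 nM [3H]DPCPX, 50 µg protein per assay and at least six to eight test concentrations. CHA defined nonspecific binding. Bound ligand separated on glass-fibre filters and counted; n = 3-6.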

Adenosine receptor A3 [16] = target: T1, Adenosine receptor A3; test: Displacement of [3H]MRE3008-F20 from human Adenosine A3 receptor expressed in HEK cells; range 0.23-0.36; assay type: cell-based, HEK293
Adenosine receptor A3 [17] = target: T1, Adenosine receptor A3; test: Inhibition of IB-MECA agonist-mediated cAMP production in membranes of CHO cells expressing human Adenosine A3 receptor; range 1.2-4.9; assay type: functional, cell-based
In short: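 Human A3-CHO membranes (in 50 mM Tris HCl, 10 mM MgCl2, 1 mM EDTA, pH 7.4) were preincubated for 10 min at 37 °C with 5 µM GTP, 0.5 mM Ro 20-1724 and 2.0 IU/mL adenosine deaminase. IB-MECA (100 nM) or antagonist was then added with 1 mM ATP and forskolin for 10 min. The reaction was stopped by 2 min boiling. cAMP was measured by [3H]cAMP competitive protein binding using beef adrenal binding protein, 150 min at 4 °C.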

Adenosine receptor A2b [18] = target: T4, Adenosine receptor A2b; test: Displacement of [3H]DPCPX from human Adenosine A2B receptor expressed in HEK293 cells; range 115-143; assay type: cell-based
In short: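 Competition binding on membranes of HEK-293 cells carrying recombinant human A2B receptor. Incubation 60 min at 25 °C in 50 mM Tris HCl pH 7.4 with 10 mM MgCl2, 1 mM EDTA, 0.1 mM benzamidine and 2 IU/mL adenosine deaminase. Radioligand 40 nM [3H]DPCPX, at least six to eight test concentrations. NECA defined nonspecific binding. Bound ligand separated on glass-fibre filters and counted; n = 3-6.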

Adenosine receptor A2a [19] = target: T3, Adenosine receptor A2a; test: Displacement of [3H]SCH-58261 from human Adenosine A2A receptor expressed in HEK293 cells; range 162-200; assay type: cell-based
Adenosine receptor A3 [20] = target: T1, Adenosine receptor A3; test: Displacement of [3H]MRE3008-F20 from human Adenosine A3 receptor expressed in HEK cells; range 31-50; assay type: cell-based, HEK293
Adenosine receptor A2a [21] = target: T3, Adenosine receptor A2a; test: Displacement of [3H]SCH-58261 from human Adenosine A2A receptor expressed in HEK293 cells; range 199-311; assay type: cell-based

T3 sequence (P29274 whole entry): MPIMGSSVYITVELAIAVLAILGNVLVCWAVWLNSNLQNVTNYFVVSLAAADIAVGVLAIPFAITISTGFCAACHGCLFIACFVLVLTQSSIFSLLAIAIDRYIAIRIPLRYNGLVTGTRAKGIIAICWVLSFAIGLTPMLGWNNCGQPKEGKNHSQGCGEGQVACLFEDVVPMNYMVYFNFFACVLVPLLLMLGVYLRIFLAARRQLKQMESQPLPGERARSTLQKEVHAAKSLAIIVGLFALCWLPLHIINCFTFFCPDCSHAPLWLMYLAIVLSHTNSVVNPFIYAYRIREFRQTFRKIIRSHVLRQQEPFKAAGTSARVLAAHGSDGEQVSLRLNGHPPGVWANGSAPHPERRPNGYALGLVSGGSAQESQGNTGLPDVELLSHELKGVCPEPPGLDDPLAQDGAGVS

Ki (Adenosine receptor A3 [1]): 0.37 nM
Ki (Adenosine receptor A1 [2]): 500 nM
Ki (Adenosine receptor A2a [3]): 40 nM
Ratio [4]: 1350
Ratio [5]: 800
Ki (Adenosine receptor A2b [6]): 296 nM
Compound: CCn1cc2c(nc(NC(=O)Nc3ccc(Br)cc3)n3nc(-c4ccco4)nc23)n1

Ki (Adenosine receptor A2b [7]): 78 nM
Ki (Adenosine receptor A2a [8]): 376 nM
Ki (Adenosine receptor A1 [9]): 410 nM
Ki (Adenosine receptor A3 [10]): 0.5 nM
Ratio [4]: 820
Ratio [5]: 156
Compound: CCCCn1cc2c(nc(NC(=O)Nc3ccc4c(c3)OCO4)n3nc(-c4ccco4)nc23)n1

Ki (Adenosine receptor A3 [11]): 47 nM
Ki (Adenosine receptor A1 [12]): > 10000 nM
Ki (Adenosine receptor A2a [13]): 352 nM
Ratio [4]: > 213
Ratio [5]: > 213
Ki (Adenosine receptor A2b [14]): > 10000 nM
Compound: CCCCn1cc2c(nc(NC(=O)Nc3ccc(S(=O)(=O)O)cc3)n3nc(-c4ccco4)nc23)n1

Ki (Adenosine receptor A1 [15]): 430 nM
Ki (Adenosine receptor A3 [16]): 0.29 nM
IC50 (Adenosine receptor A3 [17]): 2.4 nM
Ratio [4]: 1480
Ratio [5]: 441
Ki (Adenosine receptor A2b [18]): 128 nM
Ki (Adenosine receptor A2a [19]): 180 nM
Compound: Cn1cc2c(nc(NC(=O)Nc3ccc(Cl)cc3)n3nc(-c4ccco4)nc23)n1

Ki (Adenosine receptor A1 [12]): > 10000 nM
Ki (Adenosine receptor A3 [20]): 40 nM
Ratio [4]: > 250
Ratio [5]: > 250
Ki (Adenosine receptor A2a [21]): 249 nM
Ki (Adenosine receptor A2b [14]): > 10000 nM
Compound: CCn1cc2c(nc(NC(=O)Nc3ccc(S(=O)(=O)O)cc3)n3nc(-c4ccco4)nc23)n1
